Legend:
MT4 [1] = experiment: Antiviral activity against PI resistant virus D545701 was determined in MT-4 cell line; type: functional, cell-based; conditions: Homo sapiens
How it was run: (§1)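 Antiviral IC50 measured in MT4 cells infected with the named HIV strain: wild-type HXB2, or the multi-PI-resistant EP13 or D545701.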

MT4 [2] = experiment: Antiviral activity against PI resistant virus EP13 was determined in MT-4 cell line; type: functional, cell-based; conditions: Homo sapiens; how it was run: as §1
MT4 [3] = experiment: Antiviral activity against wild-type HIV virus (HXB2) was determined in MT-4 cell line; type: functional, cell-based; conditions: Homo sapiens; how it was run: as §1
[4] = Oral bioavailability in rat; type: ADME, organism-based; conditions: in vivo
[5] = Half life period in rat; type: ADME, organism-based; conditions: in vivo
[6] = target: Human immunodeficiency virus type 1 protease (Human immunodeficiency virus 1, UniProt Q72874); experiment: Inhibition of HIV-1 Protease activity
MT4 [7] = experiment: Antiviral activity against PI resistant virus D545701 in MT-4 cell line; type: functional, cell-based; conditions: Homo sapiens; how it was run: as §1
MT4 [8] = experiment: Antiviral activity against wild-type HIV virus (HXB2) in MT-4 cell line; type: functional, cell-based; conditions: Homo sapiens; how it was run: as §1
MT4 [9] = experiment: Antiviral activity against PI resistant virus EP13 in MT-4 cell line; type: functional, cell-based; conditions: Homo sapiens; how it was run: as §1

SMILES	IC50 (MT4 [1]) [nM]	IC50 (MT4 [2]) [nM]	IC50 (MT4 [3]) [nM]	bioavailability [4] [%]	half-life [5] [h]	Ki [6] [nM]	IC50 (MT4 [7]) [nM]	IC50 (MT4 [8]) [nM]	IC50 (MT4 [9]) [nM]
CC(=O)NCCCC(C)(C)CN(C[C@@H](O)[C@H](Cc1ccccc1)NC(=O)O[C@H]1CO[C@H]2OCC[C@H]21)S(=O)(=O)c1ccc2c(c1)OCO2	120	30	23						
COC(=O)NCCCCC(C)(C)CN(C[C@@H](O)[C@H](Cc1ccccc1)NC(=O)O[C@H]1CO[C@H]2OCC[C@H]21)S(=O)(=O)c1ccc2c(c1)OCO2	9.2	15	1.6	20	1.3				
COC(=O)NCCCC(C)(C)CN(C[C@@H](O)[C@H](Cc1ccccc1)NC(=O)O[C@H]1CO[C@H]2OCC[C@H]21)S(=O)(=O)c1cccc(N)c1	100	36	18			0.00021			
CC(C)(C)NC(=O)[C@@H]1CN(Cc2cccnc2)CCN1C[C@@H](O)C[C@@H](Cc1ccccc1)C(=O)N[C@H]1c2ccccc2C[C@H]1O	440	330	50						
COC(=O)NCCCCCC(C)(C)CN(C[C@@H](O)[C@H](Cc1ccccc1)NC(=O)O[C@H]1CO[C@H]2OCC[C@H]21)S(=O)(=O)c1ccc2c(c1)OCO2	65	46	5.5			0.00012			
COC(=O)NCCC(C)(C)CN(C[C@@H](O)[C@H](Cc1ccccc1)NC(=O)O[C@H]1CO[C@H]2OCC[C@H]21)S(=O)(=O)c1ccc2c(c1)OCO2	40	22	1.4			0.00016			
CNC(=O)NCCCC(C)(C)CN(C[C@@H](O)[C@H](Cc1ccccc1)NC(=O)O[C@H]1CO[C@H]2OCC[C@H]21)S(=O)(=O)c1ccc2c(c1)OCO2	200	110	38						
CC(C)CN(C[C@@H](O)[C@H](Cc1ccccc1)NC(=O)O[C@H]1CCOC1)S(=O)(=O)c1ccc(N)cc1	> 1000	440	130			0.057			
Cc1c(O)cccc1C(=O)N[C@@H](CSc1ccccc1)[C@H](O)CN1C[C@H]2CCCC[C@H]2C[C@H]1C(=O)NC(C)(C)C	> 1000	450	320						
COC(=O)NCCCC(C)(C)CN(C[C@@H](O)[C@H](Cc1ccccc1)NC(=O)O[C@H]1CO[C@H]2OCC[C@H]21)S(=O)(=O)c1ccc2c(c1)OCO2	66	38	4.7			0.00052			
CC(C)(CCCN)CN(C[C@@H](O)[C@H](Cc1ccccc1)NC(=O)O[C@H]1CO[C@H]2OCC[C@H]21)S(=O)(=O)c1ccc2c(c1)OCO2							730	370	540
CC(C)(CCCNS(C)(=O)=O)CN(C[C@@H](O)[C@H](Cc1ccccc1)NC(=O)O[C@H]1CO[C@H]2OCC[C@H]21)S(=O)(=O)c1ccc2c(c1)OCO2	150	47	33						
COC(=O)NCCCC(C)(C)CN(C[C@@H](O)[C@H](Cc1ccccc1)NC(=O)O[C@H]1CO[C@H]2OCC[C@H]21)S(=O)(=O)c1ccc(N)cc1						0.00026	95	31	46
